Assays:
Staphylococcus aureus [1] = test: Inhibition of staphyloxanthin pigment formation in methicillin-resistant Staphylococcus aureus USA400 MW2 after 48 hrs by spectrophotometric method; type: functional, organism-based; details: MW2, 48 h
Method in brief: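 MRSA grown in 4 mL TSB with 40 µL compound (2-fold serial dilutions from 20 mM DMSO stock) at 37 °C for 48 h, triplicate. Cells washed twice in PBS, pigment extracted with methanol, OD450 measured; IC50 from dose-response fit.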

Staphylococcus aureus [2] = test: Sensitization of Staphylococcus aureus Newman to immune clearance in human whole blood assessed as reduction in bacterial survival at 1 uM […] relative to control; type: functional
[3] = Volume of distribution at steady state in Sprague-Dawley rat at 5 mg/kg, iv administered as single dose; type: ADME, organism-based; details: in vivo, read-out: Vdss
Method in brief: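 Male SD rats, 3 per group, single iv 5 mg/kg or oral 10 mg/kg. Blood sampled 0.083 (iv only), 0.25, 0.5, 1, 2, 4, 6, 8, 24 h postdose; plasma separated at 4 °C, stored −80 °C, analysed within 1 week. Parameters from plasma concentration-time data; F from dose-normalized AUC, oral vs iv.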

Staphylococcus aureus [4] = test: Antibacterial activity against Staphylococcus aureus Newman infected Balb/c mouse assessed as reduction of bacterial survival in kidney at 5.2 mg, ip bid administered for 4.5 days followed by bacterial infection measured after 5 days; type: functional
Method in brief: (§1)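 Female BALB/c mice, 6–8 weeks, dosed ip with compound in sterile water once and every 12 h for 108 h; water vehicle controls. Challenged 12 h after first dose with 1 × 10^7 CFU Newman by retro-orbital injection. Kidneys and hearts homogenised in PBS/0.1% Triton X-100 and plated on TSA for CFU. n = 13 mice; two-tailed Mann-Whitney.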

Staphylococcus aureus [5] = test: Sensitization of methicillin-resistant Staphylococcus aureus USA400 MW2 to immune clearance in human whole blood assessed as bacterial survival at 1 uM measured after 24 hrs (reference value: 10.2%); type: functional
Staphylococcus aureus [6] = test: Sensitization of methicillin-resistant Staphylococcus aureus USA400 MW2 to H2O2 assessed as bacterial survival at 1 uM measured after 24 hrs (reference value: 11.7%); type: functional; details: MW2, 24 h
Staphylococcus aureus [7] = test: Sensitization of methicillin-resistant Staphylococcus aureus USA400 MW2 to immune clearance in human whole blood assessed as reduction in bacterial survival at 1 uM measured after 24 hrs relative to control; type: functional
Method in brief: (§2)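 Overnight cultures spun down and resuspended in sterile PBS at 1 × 10^7 CFU/mL. 40 µL mixed with 360 µL fresh whole blood from a healthy human volunteer, giving 1 × 10^6 CFU/mL. Incubated 6 h at 37 °C. Surviving CFU counted by plating dilutions on TSA.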

[8] = Cytotoxicity against HMEC1 measure after 72 hrs by SRB assay; details: Homo sapiens, HMEC-1, 72 h
Staphylococcus aureus [9] = test: Sensitization of methicillin-resistant Staphylococcus aureus Mu50 to immune clearance in human whole blood assessed as bacterial survival at 1 uM measured after 24 hrs (reference value: 16.1%); type: functional
[10] = target: T1, 4,4'-diapophytoene desaturase (4,4'-diaponeurosporene-forming) (Staphylococcus aureus (strain Newman), UniProt O07855); test: Inhibition of Staphylococcus aureus Newman 6His-tagged CrtN expressed in Escherichia coli BL21(DE3) using diapophytoene as substrate assessed as pigment formation after overnight incubation by spectrophotometric method; set-up: species or system Staphylococcus aureus subsp. aureus str. Newman
T1 sequence (O07855 whole entry): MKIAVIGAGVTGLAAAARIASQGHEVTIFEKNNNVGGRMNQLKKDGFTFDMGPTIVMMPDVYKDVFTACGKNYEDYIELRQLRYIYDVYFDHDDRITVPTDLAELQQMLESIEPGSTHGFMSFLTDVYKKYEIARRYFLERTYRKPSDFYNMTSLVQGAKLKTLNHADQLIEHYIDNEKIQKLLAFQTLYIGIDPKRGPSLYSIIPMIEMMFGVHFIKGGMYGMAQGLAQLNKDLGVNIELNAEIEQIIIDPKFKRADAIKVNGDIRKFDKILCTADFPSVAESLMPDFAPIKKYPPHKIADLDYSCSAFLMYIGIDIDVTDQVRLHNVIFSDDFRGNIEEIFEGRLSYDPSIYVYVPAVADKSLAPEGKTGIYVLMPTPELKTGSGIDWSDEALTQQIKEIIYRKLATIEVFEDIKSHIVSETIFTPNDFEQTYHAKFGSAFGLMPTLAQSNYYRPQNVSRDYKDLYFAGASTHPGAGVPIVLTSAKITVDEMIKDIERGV
Method in brief: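 Lysate of E. coli BL21(DE3) expressing 6His-CrtN (IPTG 0.5 mM, 16 °C overnight), ~1.41 mg CrtN per reaction, with diapophytoene–phosphatidylcholine emulsion in 0.02 M HEPES pH 7.5 plus FAD. Anaerobic via glucose oxidase 20 U/mL, catalase 20000 U/mL, glucose 2 mM (final). Started with lysate, overnight at 37 °C; triplicate.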

Staphylococcus aureus [11] = test: Suppression in growth of methicillin-resistant Staphylococcus aureus USA400 MW2 at 0.05 mM measured after overnight incubation by spectrophotometric method; type: organism-based; details: 50 µM
Method in brief: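 Compound from 20 mM DMSO stock diluted in TSB to final 0.2 or 0.05 mM; DMSO growth controls; paraffin overlay. Overnight cultures inoculated to final OD600 ≈ 0.05; incubated at 37 °C overnight with OD600 read every 30 min.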

Staphylococcus aureus [12] = test: Sensitization of methicillin-resistant Staphylococcus aureus USA400 MW2 to H2O2 assessed as reduction in bacterial survival at 1 uM measured after 24 hrs relative to control; type: functional
Method in brief: (§3)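 Strains grown 24 h in TSB with or without inhibitor, washed twice in PBS, then diluted to 4 × 10^6 CFU per 250 µL reaction. H2O2 added to a final 1.5%. Tubes sealed and held 30 min at 37 °C. Reaction stopped with 1000 U/mL catalase. Survivors counted as CFU by serial dilution on TSA plates and compared with untreated (mock) bacteria.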

Staphylococcus aureus [13] = test: Sensitization of methicillin-resistant Staphylococcus aureus Mu50 to immune clearance in human whole blood assessed as reduction in bacterial survival at 1 uM measured after 24 hrs relative to control; type: functional; method in brief: as §2
Staphylococcus aureus [14] = test: Antibacterial activity against Staphylococcus aureus Newman infected Balb/c mouse assessed as reduction of bacterial survival in heart at 5.2 mg, ip bid administered for 4.5 days followed by bacterial infection measured after 5 days; type: functional; method in brief: as §1
[15] = Cytotoxicity against human WI38 cells measure after 72 hrs by SRB assay; type: cell-based; details: WI-38, 72 h
Nannizzia gypsea = test: Antifungal activity against Microsporum gypseum measured after 7 days by serial dilution method; type: functional
Method in brief: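 Broth serial dilution MIC per NCCLS in RPMI 1640 buffered with 0.165 M MOPS; compounds in DMSO diluted in medium. Dermatophytes incubated at 28 °C, read at 7 days. MIC taken as lowest concentration giving ≥80% growth inhibition versus control (turbidity).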

Staphylococcus aureus [16] = test: Inhibition of staphyloxanthin pigment formation in Staphylococcus aureus Newman after 48 hrs by spectrophotometric method; type: functional, organism-based
Method in brief: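 Compounds as 20 mM DMSO stocks, serial 2-fold dilutions in DMSO; 40 µL added to 4 mL TSB culture, 37 °C for 48 h, in triplicate. Cells washed twice with PBS, pigment extracted with methanol, OD450 measured; IC50 from dose-response curve fit of OD data.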

Staphylococcus aureus [17] = test: Sensitization of Staphylococcus aureus Newman to H2O2 assessed as reduction in bacterial survival at 1 uM measured after 24 hrs relative to control; type: functional; method in brief: as §3

SMILES: CN(C/C=C/c1ccc(C(F)(F)F)cc1)Cc1cccc2ccoc12.Cl
- IC50 (Staphylococcus aureus [1]): 5.45 nM
- fold change (FC) (Staphylococcus aureus [2]): 33
- Vd [3]: 10.7 L/kg
- Activity (Staphylococcus aureus [4]): 0.85 deltalog10CFU
- survival at 1 µM (Staphylococcus aureus [5]): 1.3%
- survival at 1 µM (Staphylococcus aureus [6]): 0.6%
- fold change (FC) (Staphylococcus aureus [7]): 8
- IC50 [8]: 67100 nM
- survival at 1 µM (Staphylococcus aureus [9]): 3%
- IC50 [10]: 339 nM
- Activity (Staphylococcus aureus [11]): Non-toxic
- fold change (FC) (Staphylococcus aureus [12]): 20
- fold change (FC) (Staphylococcus aureus [13]): 5
- Activity (Staphylococcus aureus [14]): 1.01 deltalog10CFU
- IC50 [15]: 47900 nM
- MIC80 (lowest concentration giving ≥80% growth inhibition) (Nannizzia gypsea): 32 µg/mL
- IC50 (Staphylococcus aureus [16]): 3.93 nM
- fold change (FC) (Staphylococcus aureus [17]): 30
